Active and inactive are the calls of the source.
How the values were obtained:
[1] = molecular target: Acetylcholinesterase (Electrophorus electricus) (UniProt O42275); experiment: (§1) Inhibition of electric eel AChE using acetylthiocholine iodide as substrate preincubated for 10 mins followed by substrate addition by Ellman's method
Acetylcholinesterase = Acetylcholinesterase (Electrophorus electricus, UniProt O42275); experiment: as §1
[2] = molecular target: Cholinesterase (Equus caballus) (UniProt P81908); experiment: (§2) Inhibition of […] preincubated for 10 mins followed by substrate addition by Ellman's method
Cholinesterase (Equus caballus), sequence (P81908 whole entry): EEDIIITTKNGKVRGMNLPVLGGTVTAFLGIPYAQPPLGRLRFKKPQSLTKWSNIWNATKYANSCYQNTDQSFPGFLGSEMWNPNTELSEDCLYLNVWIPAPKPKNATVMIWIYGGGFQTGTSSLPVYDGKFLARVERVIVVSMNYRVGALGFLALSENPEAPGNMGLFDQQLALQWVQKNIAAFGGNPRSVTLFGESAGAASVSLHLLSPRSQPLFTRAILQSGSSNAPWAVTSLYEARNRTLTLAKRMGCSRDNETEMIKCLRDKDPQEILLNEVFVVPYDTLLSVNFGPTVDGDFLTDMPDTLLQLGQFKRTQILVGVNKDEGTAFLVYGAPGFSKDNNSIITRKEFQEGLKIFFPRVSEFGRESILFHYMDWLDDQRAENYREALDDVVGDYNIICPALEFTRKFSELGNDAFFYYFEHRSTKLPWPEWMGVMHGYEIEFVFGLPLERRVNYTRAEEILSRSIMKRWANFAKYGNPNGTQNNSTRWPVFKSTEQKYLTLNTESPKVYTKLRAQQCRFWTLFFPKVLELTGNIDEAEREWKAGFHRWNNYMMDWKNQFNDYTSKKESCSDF

Cholinesterase = Cholinesterase (Equus caballus, UniProt P81908); experiment: as §2
Cholinesterase, sequence (P81908 whole entry): as above

Mus musculus [3] = experiment: Antinociceptive activity in carrageenan-induced Swiss mouse model of mechanical hyperalgesia assessed as mechanical hyperalgesic index pretreated orally for 1 hr followed by carrageenan challenge by Von Frey filament assay; type: functional
Procedure, shortened: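 Swiss mice were placed in wire-screen acrylic boxes 60 min before testing. Vehicle, compound or indomethacin was given orally 1 h before intraplantar carrageenan. Mechanical threshold was found by the von Frey up-and-down method, with at least 6 trials at 10 s intervals, raising filament mass until paw withdrawal. Results are given as threshold in grams; n=8.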

Mus musculus [4] = experiment: Antinociceptive activity in formalin-induced Swiss mouse model of hyperalgesia assessed as time spent licking the injected paw in early phase at 100 mM/kg, po pretreated for 1 hr followed by formalin injection and measured up to 5 mins (reference value: 74 +/- 7.7 secs); type: functional
Mus musculus [5] = experiment: Antinociceptive activity in formalin-induced Swiss mouse model of hyperalgesia assessed as time spent licking the injected paw in last phase at […], po pretreated for 1 hr followed by formalin injection and measured at 20 to 30 mins (reference value: 135.8 +/- 10.7 secs); type: functional
Mus musculus [6] = experiment: Anti-inflammatory activity in Swiss mouse assessed as reduction in carrageenan-induced paw edema by measuring paw volume […] po pretreated for 1 hr followed by carrageenan injection and measured after 1 to 5 hrs by plethysmometric method (reference value: 67.73 +/- 4.2 uL); type: functional
Procedure, shortened: (§3)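 Male Swiss mice (22–28 g) were fasted overnight and dosed orally with vehicle (2% DMSO in sterile saline), compound or indomethacin 1 h before intraplantar carrageenan. Groups (n=10) were matched on basal paw volume. Right hind paw volume was read by plethysmometer at 1, 3 and 5 h and expressed as change from basal.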

Mus musculus [7] = experiment: Anti-inflammatory activity in po dosed Swiss mouse assessed as reduction in carrageenan-induced paw edema pretreated for 1 hr followed by carrageenan injection and measured after 1 to 5 hrs by plethysmometric method; type: functional; settings: read-out: ID50 (the source's name); procedure, shortened: as §3
[8] = Selectivity ratio of compound effect for inhibition of human COX2 to compound effect for inhibition of ovine COX1
Procedure, shortened: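 COX-1 or COX-2 with heme was preincubated 120 min with compound (10 µM) in assay buffer. Arachidonic acid and a chemiluminescent substrate were then added at room temperature and peroxidative activity was read for 5 s; ibuprofen was the reference. Selectivity index was taken as the ratio of maximum COX-2 inhibition to COX-1 inhibition. Two independent experiments.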

Mus musculus [9] = experiment: Inhibition of serum COX1 level in Swiss mouse model of carragenan-induced paw edema at 100 mM/kg, po pretreated for 1 hr followed by carrageenan treatment measured after 3 hrs by ELISA; type: functional
Procedure, shortened: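 Swiss mice (n=8) received compound (100 mM/kg) or vehicle orally 1 h before intraplantar carrageenan; indomethacin was the positive control. Three hours later, blood was drawn from the heart under chloral hydrate anaesthesia and serum was collected. COX-1 and COX-2 protein was measured by sandwich ELISA read at 450 nm and expressed as percent COX level.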

THP-1 = experiment: Anti-inflammatory activity in human THP1 cells assessed as inhibition of LPS-induced TNFalpha production at 10 uM after 24 hrs by ELISA relative to control; type: functional; settings: THP-1, 24 h
Procedure, shortened: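 Human monocytic THP-1 cells (5×10^5 cells/mL) were given LPS 1 µg/mL with or without compound at 10 µM for 24 h. Cells were spun out at 500 × g and the medium kept at −80 °C. Secreted IL-1β and TNFα were measured with high-sensitivity ELISA. Three independent experiments.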

SH-SY5Y [10] = experiment: Neuroprotection in human SH-SY5Y cells assessed as inhibition of amyloid beta (1 to 42) oligomer-induced neuronal death at 10 uM after 24 hrs by propidium iodide staining based fluorescence microscopic method; type: functional, cell-based
Procedure, shortened: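 After plating at 5×10^3 cells/well and growing 24 h, SH-SY5Y cells were co-exposed to compound and Aβ1-42 oligomers (10 µM) for 24 h at 37 °C. Cells were stained with propidium iodide in PBS for 10 min. Dead cells were counted by fluorescence microscopy in four fields of 50–100 cells and expressed as PI-positive/total × 100. Three independent experiments.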

Mus musculus [11] = experiment: (§4) Toxicity in C57Bl/6 mouse model of amyloid beta (1 to 42) oligomer-induced neuroinflammation assessed as induction of neurodegeneration in CA1 region of contralateral hippocampus at 100 mg/kg, ip pretreated for 1.5 hrs followed by amyloid beta (1 to 42) oligomer addition and measured after 7 days by Fluoro-Jade C staining based fluorescence microscopic assay; type: organism-based; settings: in vivo, 168 h
Procedure, shortened: (§5)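 C57Bl/6 male mice were dosed i.p. at 100 mg/kg 1.5 h before stereotactic right intrahippocampal Aβ1-42 oligomer injection (400 pmol/0.5 µL), with PBS as control. After 7 days, hippocampal sections were stained with Fluoro-Jade C (0.0001%) after NaOH/ethanol and permanganate steps. Five CA1 images per hippocampus were imaged under fluorescence and pixel intensity quantified, n=10.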

Mus musculus [12] = experiment: as §4, with “ipsilateral” for “contralateral”; type: organism-based; settings: in vivo, 168 h; procedure, shortened: as §5
SH-SY5Y [13] = experiment: Neuroprotection in human SH-SY5Y cells assessed as inhibition of amyloid beta (1 to 42) oligomer-induced early neurotoxic event by measuring decrease in MTT formazan exocytosis at 10 uM after 4 hrs by microscopic method; type: functional, cell-based
Procedure, shortened: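 SH-SY5Y cells (3×10^4/well) were grown 24 h, then co-treated with compound and Aβ1-42 oligomers (10 µM) for 4 h at 37 °C. Medium was replaced by MTT in PBS for 2 h. Needle-like exocytosed formazan crystals on the cell surface were assessed by light microscopy. Three independent experiments.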

Acetylcholinesterase (Electrophorus electricus), sequence (O42275 24-633 limits assumed): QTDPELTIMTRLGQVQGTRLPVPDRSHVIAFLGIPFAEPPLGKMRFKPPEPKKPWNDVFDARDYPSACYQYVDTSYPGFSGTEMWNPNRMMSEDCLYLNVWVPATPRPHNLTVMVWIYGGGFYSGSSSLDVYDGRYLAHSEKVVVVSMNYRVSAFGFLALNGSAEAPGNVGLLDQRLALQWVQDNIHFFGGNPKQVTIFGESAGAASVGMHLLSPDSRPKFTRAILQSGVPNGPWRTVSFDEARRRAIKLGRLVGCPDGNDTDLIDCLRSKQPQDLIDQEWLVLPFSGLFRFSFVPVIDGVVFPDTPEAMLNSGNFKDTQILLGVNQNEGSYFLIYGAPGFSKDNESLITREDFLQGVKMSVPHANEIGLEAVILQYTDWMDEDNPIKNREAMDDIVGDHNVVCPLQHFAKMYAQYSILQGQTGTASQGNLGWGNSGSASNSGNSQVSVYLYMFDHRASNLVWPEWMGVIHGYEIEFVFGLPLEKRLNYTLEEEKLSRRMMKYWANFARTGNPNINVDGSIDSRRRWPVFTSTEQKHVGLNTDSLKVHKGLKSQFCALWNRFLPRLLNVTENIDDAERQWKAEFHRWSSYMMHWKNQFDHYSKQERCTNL
Acetylcholinesterase, sequence (O42275 whole entry): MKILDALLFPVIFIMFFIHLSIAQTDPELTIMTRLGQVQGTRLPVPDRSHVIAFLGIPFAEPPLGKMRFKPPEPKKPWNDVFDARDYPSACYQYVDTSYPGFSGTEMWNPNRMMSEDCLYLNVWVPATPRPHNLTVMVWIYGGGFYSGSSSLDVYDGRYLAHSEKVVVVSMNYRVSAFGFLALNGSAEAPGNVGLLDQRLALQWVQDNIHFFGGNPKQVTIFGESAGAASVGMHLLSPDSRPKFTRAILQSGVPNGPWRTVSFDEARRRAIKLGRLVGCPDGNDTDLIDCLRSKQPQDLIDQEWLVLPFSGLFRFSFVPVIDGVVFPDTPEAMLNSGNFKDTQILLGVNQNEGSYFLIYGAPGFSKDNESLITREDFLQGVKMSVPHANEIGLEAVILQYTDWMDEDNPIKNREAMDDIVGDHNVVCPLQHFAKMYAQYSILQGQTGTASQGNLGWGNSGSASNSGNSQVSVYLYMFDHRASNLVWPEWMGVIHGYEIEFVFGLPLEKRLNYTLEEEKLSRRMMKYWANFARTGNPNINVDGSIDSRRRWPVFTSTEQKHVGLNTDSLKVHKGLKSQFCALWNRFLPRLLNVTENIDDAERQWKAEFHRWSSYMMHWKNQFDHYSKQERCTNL

| SMILES | inhibition [1] | IC50 (Acetylcholinesterase) | inhibition [2] | IC50 (Cholinesterase) | Activity_index (Mus musculus [3]) | Time (Mus musculus [4]) | Time (Mus musculus [5]) | Activity (Mus musculus [6]) | ED50 (Mus musculus [7]) | Selectivity ratio [8] | inhibition (INH) (Mus musculus [9]) | inhibition at 10 µM (THP-1) | inhibition (SH-SY5Y [10]) | Activity (Mus musculus [11]) | Activity (Mus musculus [12]) | inhibition (SH-SY5Y [13]) |
| --- | --- | --- | --- | --- | --- | --- | --- | --- | --- | --- | --- | --- | --- | --- | --- | --- |
| O=C(N/N=C/c1ccc(F)cc1)c1ccc(CN2CCCC(O)C2)cc1 (stereo not given) | Dose-dependent effect | 8.65 µM | Dose-dependent effect | 39 µM | 178.9 | 18.86 s | 24.17 s | 20 µL | 4.66 µmol/kg | 0.83 | 34% | 69% | Active | Toxic | Toxic | – |
| O=C(N/N=C/c1ccc(Cl)cc1)c1ccc(CN2CCCC(O)C2)cc1 (stereo not given) | Dose-dependent effect | 25.4 µM | Dose-dependent effect | 48.2 µM | 168.3 | 14 s | 62.88 s | 17.14 µL | 8.76 µmol/kg | 1.27 | 27% | 98% | Active | Non-Toxic | – | Active |

— ChEMBL document CHEMBL4145530, “Design, synthesis and pharmacological evaluation of N-benzyl-piperidinyl-aryl-acylhydrazone derivatives as donepezil hybrids: Discovery of novel multi-target anti-alzheimer prototype drug candidates” (Eur J Med Chem, 2018)
